The nature of data set [1]: Cytotoxicity against human HepG2 cells assessed as reduction in cell viability after 72 hrs by MTT assay. It counts as toxicity, cell-based. The method, boiled down:
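HepG2 hepatocarcinoma cells in RPMI with 10% FBS, L-glutamine, penicillin/streptomycin, 37 °C, 6% CO2. Seeded 5.10^3 cells/well, 24 h attachment, then compounds added from DMSO (final under 0.5% v/v) at various concentrations for 72 h, triplicates. Wells checked microscopically for precipitate. MTT 0.5 mg/mL 2 h, formazan dissolved in DMSO, A570 (ref 630 nm). Viability as % of untreated cells; CC50 from dose–response curve.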
In general terms: Tetrazolium dyes change colour on reduction, which living cells bring about.

Data set [2] in a line: Selectivity index, ratio of CC50 for human HepG2 cells to IC50 for chloroquine/pyrimethamine/proguanil-resistant Plasmodium falciparum K1 infected in human erythrocytes. It counts as functional.
The test system of a further data set is Plasmodium falciparum. Nature of the data set: Antiplasmodial activity against chloroquine/pyrimethamine/proguanil-resistant Plasmodium falciparum K1 infected in human erythrocytes after 72 hrs by SYBR Green 1 dye based fluorescence spectrophotometric method. It counts as functional, cell-based. To be noted: K1, 72 h.

The CC50 is the concentration giving 50% cytotoxicity. As usually defined, the IC50 is the concentration needed to halve the response being measured. Low values mean greater potency, high ones weaker potency.

Structures are written as SMILES. Where only a bound is given, the exact number is not on record here.

Turning to `Clc1nc(C(Cl)(Cl)Cl)nc2ccccc12`, in data set [1], the CC50 at 72 h was greater than 125 µM. Moreover, the “Ratio CC50/IC50” value in data set [2] is listed as greater than 2.3.
For `FC(F)(F)c1cccc(Nc2cc(C(Cl)(Cl)Cl)nc3ccccc23)c1`, in the data set with Plasmodium falciparum, half-maximal inhibition (IC50) was put at 1.3 µM. Besides, the CC50 at 72 h in data set [1] amounted to 6.5 µM. Further, the “Ratio CC50/IC50” value in data set [2] is 5.
The like results for `Clc1ccc(Sc2nc3ccccc3nc2C(Cl)(Cl)Cl)cc1` were, in that order, 0.5 µM, 38.6 µM and 77.2.
The like results for `Clc1ccc(Nc2cc(C(Cl)(Cl)Cl)nc3ccccc23)c(Cl)c1` were, in that order, 1.3 µM, 11.7 µM and 9.
Taken in the same sequence, the figures for `O=C1C(O)=C([C@H]2CC[C@H](c3ccc(Cl)cc3)CC2)C(=O)c2ccccc21` [ATOVAQUONE] were 0.001 µM, greater than 15.6 µM and 15600.
Regarding `C[C@H]1c2cccc(O)c2C(=O)C2=C(O)[C@]3(O)C(=O)C(C(N)=O)=C(O)[C@@H](N(C)C)[C@@H]3[C@@H](O)[C@@H]21.O` [DOXYCYCLINE], in data set [2], the “Ratio CC50/IC50” value stood at 3.3.

Values taken from ChEMBL document CHEMBL3877253, “Discovery of new hit-molecules targeting Plasmodium falciparum through a global SAR study of the 4-substituted-2-trichloromethylquinazoline antiplasmodial scaffold” (Eur J Med Chem, 2017).
